According to ChEMBL document CHEMBL1139173, “Novel selective human mitochondrial kinase inhibitors: design, synthesis and enzymatic activity” (Bioorg Med Chem, 2007):
Active and inactive are the calls of the source. No cut-off for these calls is given here.

Legend:
Thymidine kinase [1] = target: T1, Thymidine kinase (Human alphaherpesvirus 1, UniProt Q9QNF7); test: Inhibition of HSV1 TK assessed as [methyl-3H]dThd phosphorylation
T1 sequence (Q9QNF7 whole entry): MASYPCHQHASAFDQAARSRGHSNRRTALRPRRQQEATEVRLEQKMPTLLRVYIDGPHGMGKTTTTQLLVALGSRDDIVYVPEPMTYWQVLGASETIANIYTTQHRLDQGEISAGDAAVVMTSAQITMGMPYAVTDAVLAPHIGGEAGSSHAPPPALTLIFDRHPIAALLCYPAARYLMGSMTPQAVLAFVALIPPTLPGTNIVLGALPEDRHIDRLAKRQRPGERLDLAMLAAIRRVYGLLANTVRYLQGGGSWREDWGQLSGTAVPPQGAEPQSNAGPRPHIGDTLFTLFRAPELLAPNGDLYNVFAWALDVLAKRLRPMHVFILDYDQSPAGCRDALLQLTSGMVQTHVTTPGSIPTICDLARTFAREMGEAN
Procedure, shortened: (§1)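 Purified recombinant GST-fusion kinases (from pGEX-5X-1 cDNAs) assayed in 50 mM Tris–HCl pH 8.0, 2.5 mM MgCl₂, 10 mM DTT, 0.5 mM CHAPS, 3 mg/mL BSA, 2.5 mM ATP, 0.25 µCi [methyl-³H]dThd (2 µM), ± varying inhibitor levels, 37 °C for 30 min. Reactions spotted on DE-81 filter disks, washed, and counted by scintillation. IC50 is the concentration halving dThd phosphorylation.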

[2] = target: T2, Thymidine kinase 2, mitochondrial (Homo sapiens, UniProt O00142); test: Inhibition of human TK2 assessed as [methyl-3H]dThd phosphorylation; procedure, shortened: as §1
T2 sequence (O00142 whole entry): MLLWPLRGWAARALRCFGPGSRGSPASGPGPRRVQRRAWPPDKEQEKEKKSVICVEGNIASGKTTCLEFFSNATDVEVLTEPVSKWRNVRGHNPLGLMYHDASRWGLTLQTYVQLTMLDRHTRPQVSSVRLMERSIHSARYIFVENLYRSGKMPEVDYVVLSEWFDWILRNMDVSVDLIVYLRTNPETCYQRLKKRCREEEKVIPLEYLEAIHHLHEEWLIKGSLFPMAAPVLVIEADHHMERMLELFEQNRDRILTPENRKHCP

Deoxynucleoside kinase = target: T3, Deoxynucleoside kinase (Drosophila melanogaster, UniProt Q9XZT6); test: Inhibition of Drosophila melanogaster dNK assessed as [methyl-3H]dThd phosphorylation
T3 sequence (Q9XZT6 whole entry): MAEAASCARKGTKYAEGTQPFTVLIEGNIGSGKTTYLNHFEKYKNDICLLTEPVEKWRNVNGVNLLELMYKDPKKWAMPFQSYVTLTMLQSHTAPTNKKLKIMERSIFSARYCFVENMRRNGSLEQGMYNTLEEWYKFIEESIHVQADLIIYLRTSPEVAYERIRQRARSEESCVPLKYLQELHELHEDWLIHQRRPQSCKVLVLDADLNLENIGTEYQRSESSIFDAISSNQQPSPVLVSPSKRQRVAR
Procedure, shortened: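 Purified recombinant enzyme expressed as a GST fusion. Mix: 50 mM Tris–HCl pH 8.0, 2.5 mM MgCl2, 10 mM DTT, 0.5 mM CHAPS, 3 mg/mL BSA, 2.5 mM ATP, 2 µM [methyl-3H]dThd (0.25 µCi). Incubated 37 °C, 30 min, with varied inhibitor levels. Aliquots spotted on DE-81 disks, washed, scintillation-counted.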

Thymidine kinase [3] = target: T4, Thymidine kinase (Varicella-zoster virus (strain Dumas) (HHV-3) (Human herpesvirus 3), UniProt P09250); test: Inhibition of VZV TK assessed as [methyl-3H]dThd phosphorylation; design: species or system Human alphaherpesvirus 3
T4 sequence (P09250 whole entry): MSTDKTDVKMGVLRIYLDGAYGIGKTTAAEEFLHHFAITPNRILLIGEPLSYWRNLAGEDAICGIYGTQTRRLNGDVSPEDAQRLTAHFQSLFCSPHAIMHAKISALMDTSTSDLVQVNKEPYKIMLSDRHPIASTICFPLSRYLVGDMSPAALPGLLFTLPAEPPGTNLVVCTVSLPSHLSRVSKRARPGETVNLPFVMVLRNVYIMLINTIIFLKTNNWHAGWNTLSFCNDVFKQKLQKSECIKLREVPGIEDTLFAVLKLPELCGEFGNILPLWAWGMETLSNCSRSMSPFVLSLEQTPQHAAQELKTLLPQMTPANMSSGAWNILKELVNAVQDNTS

[4] = target: T5, Thymidine kinase, cytosolic (Homo sapiens, UniProt P04183); test: Inhibition of human TK1 assessed as [methyl-3H]dThd phosphorylation; procedure, shortened: as §1
T5 sequence (P04183 whole entry): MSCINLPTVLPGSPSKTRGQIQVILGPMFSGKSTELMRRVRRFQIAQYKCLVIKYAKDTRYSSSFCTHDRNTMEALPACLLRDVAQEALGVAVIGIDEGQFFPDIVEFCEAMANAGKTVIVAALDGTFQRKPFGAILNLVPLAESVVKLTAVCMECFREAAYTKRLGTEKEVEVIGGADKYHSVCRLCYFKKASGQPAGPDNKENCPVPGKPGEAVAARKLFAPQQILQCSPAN

[5] = Toxicity assessed as inhibition of mitochondrial function in human fibroblasts above 100 uM; format: cell-based; conditions: fibroblast
Procedure, shortened: (§2)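 Primary fibroblasts from healthy-volunteer forearm skin biopsies were used stationary. They were kept at 37 °C in 5% CO₂ in one of two media: permissive DMEM UP (4.5 g/l glucose, 10% FCS, 50 µg/ml uridine) or restrictive GAL (glucose-free RPMI, 50 µM galactose, 10% dialyzed FCS). Cells were exposed to a range of concentrations for 1 week. Viability was counted by trypan blue exclusion.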

[6] = Toxicity against human fibroblast cells assessed as alteration of mitochondrial function up to 60 uM; format: cell-based; procedure, shortened: as §2
[7] = target: T2, Thymidine kinase 2, mitochondrial; test: Inhibition of human fibroblast mitochondrial TK2 using dThd substrate
Procedure, shortened: (§3)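 Done on mitochondria isolated from human fibroblasts rather than on recombinant enzymes. TK2 activity was measured with dThd or dCyd as substrate. dGK activity was measured as a control. Read-out was IC50.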

[8] = Toxicity assessed as inhibition of mitochondrial function in normal fibroblasts upto 100 uM; format: cell-based; conditions: human, fibroblast; procedure, shortened: as §2
Fibroblast [9] = test: Decrease in cytochrome c oxidase to succinate dehydrogenase ratio in human fibroblasts; format: functional, cell-based
Procedure, shortened: (§4)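 Stationary normal skin fibroblasts were exposed to various concentrations for one week in permissive medium (glucose, uridine, 10% FCS). Cytochrome c oxidase (complex IV) and succinate dehydrogenase (complex II) activities were then assayed. COX/SDH ratios were calculated, with SDH as the mtDNA-independent control.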

Homo sapiens = species: Homo sapiens; test: Inhibition of human fibroblast mitochondrial cytochrome c oxidase; procedure, shortened: as §4
[10] = target: Deoxyguanosine kinase, mitochondrial (Homo sapiens) (UniProt Q16854); test: Inhibition of human fibroblast mitochondrial deoxyguanosine kinase
[11] = Toxicity against human fibroblast cells assessed as alteration of cellular viability upto 60 uM; format: cell-based; procedure, shortened: as §2
[12] = target: T2, Thymidine kinase 2, mitochondrial; test: Inhibition of human fibroblast mitochondrial TK2 using dCyd substrate; procedure, shortened: as §3
Fibroblast [13] = test: Decrease in nuclear DNA in human fibroblasts at 100 uM; format: functional; design: scale not given: the % may be the effect or the level left
[14] = target: T6, Deoxyguanosine kinase, mitochondrial (Homo sapiens, UniProt Q16854); test: Inhibition of human fibroblast mitochondrial deoxyguanosine kinase; procedure, shortened: as §3
T6 sequence (Q16854 whole entry): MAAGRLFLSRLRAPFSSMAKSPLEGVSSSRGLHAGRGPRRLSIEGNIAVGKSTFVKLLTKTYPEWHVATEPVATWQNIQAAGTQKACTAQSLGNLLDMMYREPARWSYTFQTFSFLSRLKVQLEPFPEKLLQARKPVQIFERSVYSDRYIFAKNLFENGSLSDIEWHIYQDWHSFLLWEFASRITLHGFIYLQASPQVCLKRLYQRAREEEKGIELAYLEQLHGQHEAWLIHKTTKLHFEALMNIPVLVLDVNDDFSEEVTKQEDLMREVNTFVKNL

Row | Structure (SMILES) | IC50 (Thymidine kinase [1]) [µM] | IC50 [2] [µM] | IC50 (Deoxynucleoside kinase) [µM] | IC50 (Thymidine kinase [3]) [µM] | IC50 [4] [µM] | other results
1 | CCCCCCCCO[C@H]1[C@H](O)[C@@H](CO)O[C@H]1n1cc(C)c(=O)[nH]c1=O | > 1000 | – | – | – | – | –
2 | O=c1[nH]c(=O)n([C@@H]2O[C@H](CO)[C@@H](O)[C@@H]2O)cc1/C=C/Br [SORIVUDINE] | 3.6 | 43 | 28 | 3.2 | > 500 | –
3 | NCCCC(=O)O[C@H]1[C@H](O)[C@@H](CO)O[C@H]1n1cc(/C=C/Br)c(=O)[nH]c1=O | 17 | 187 | 160 | 3.6 | > 500 | –
4 | CCCCCCCCCC(=O)O[C@H]1[C@H](O)[C@@H](CO)O[C@H]1n1cc(/C=C/Br)c(=O)[nH]c1=O | > 1000 | – | – | – | – | Activity [5]: Toxic; Activity [6]: Not Active; IC50 [7]: 40 µM; Activity [8]: Active; Activity (Fibroblast [9]): Active; Activity (Homo sapiens): Active; IC50 [10]: > 1000 µM; Activity [11]: Non-toxic; IC50 [12]: 97 µM; Activity (Fibroblast [13]): 50%; IC50 [14]: > 1000 µM
5 | Cc1cn([C@@H]2O[C@H](CO)[C@@H](O)[C@@H]2O)c(=O)[nH]c1=O | 24 | – | – | – | – | –
6 | CC(C)(C)OC(=O)NCCCCCC(=O)O[C@H]1[C@H](O)[C@@H](CO)O[C@H]1n1cc(/C=C/Br)c(=O)[nH]c1=O | ≥ 500 | 61 | 77 | 277 | – | –
7 | COc1ccc(CC(=O)O[C@H]2[C@H](O)[C@@H](CO)O[C@H]2n2cc(/C=C/Br)c(=O)[nH]c2=O)cc1 | 68 | 44 | 182 | 39 | – | –
8 | O=C(Cc1ccccc1)O[C@H]1[C@H](O)[C@@H](CO)O[C@H]1n1cc(/C=C/Br)c(=O)[nH]c1=O | 247 | 74 | 419 | 268 | – | –
9 | CC(C)(C)OC(=O)NCCCCCCCC(=O)O[C@H]1[C@H](O)[C@@H](CO)O[C@H]1n1cc(/C=C/Br)c(=O)[nH]c1=O | 447 | 6.4 | 74 | 349 | – | –
10 | Nc1ccn([C@@H]2O[C@H](CO)[C@@H](O)[C@@H]2O)c(=O)n1 [CYTARABINE] | > 1000 | – | – | – | – | –
11 | CCCCCCCC(=O)O[C@H]1[C@H](O)[C@@H](CO)O[C@H]1n1cc(/C=C/Br)c(=O)[nH]c1=O | ≥ 1000 | – | – | – | – | –
12 | CCCCCCCCCC(=O)O[C@H]1[C@H](O)[C@@H](CO)O[C@H]1n1cc(C)c(=O)[nH]c1=O | ≥ 1000 | – | – | – | – | –
13 | CCCCCCCC(=O)O[C@H]1[C@H](O)[C@@H](CO)O[C@H]1n1cnc2c(=O)[nH]c(N)nc21 | > 500 | > 500 | > 500 | > 500 | > 500 | –
14 | CCCCCCCCCCCC(=O)O[C@H]1[C@H](O)[C@@H](CO)O[C@H]1n1cc(C)c(=O)[nH]c1=O | ≥ 1000 | – | – | – | ≥ 1000 | –
15 | Nc1nc2c(ncn2[C@@H]2O[C@H](CO)[C@@H](O)[C@@H]2O)c(=O)[nH]1 | > 500 | > 500 | > 500 | > 500 | > 500 | –
16 | CCCCCCCC(=O)Nc1nc2c(ncn2[C@@H]2O[C@H](CO)[C@@H](O)[C@@H]2OC(=O)CCCCCCC)c(=O)[nH]1 | > 500 | > 500 | > 500 | > 500 | > 500 | –
17 | CC(C)(C)OC(=O)NCCCC(=O)O[C@H]1[C@H](O)[C@@H](CO)O[C@H]1n1cc(/C=C/Br)c(=O)[nH]c1=O | 485 | 55 | 133 | 130 | – | –
18 | CC(C)(C)OC(=O)NCCCCCCCCCCCC(=O)O[C@H]1[C@H](O)[C@@H](CO)O[C@H]1n1cc(/C=C/Br)c(=O)[nH]c1=O | > 500 | 3.8 | ≥ 500 | > 500 | – | –
19 | CCCCCCCCn1c(=O)c(C)cn([C@@H]2O[C@H](CO)[C@@H](O)[C@@H]2O)c1=O | > 500 | > 500 | > 500 | > 500 | > 500 | –
20 | Cc1cn([C@@H]2O[C@H](CO)[C@@H](O)[C@@H]2OCc2ccccc2)c(=O)[nH]c1=O | > 1000 | 801 | > 1000 | > 1000 | > 1000 | –
21 | CCCCCCCC(=O)O[C@H]1[C@H](O)[C@@H](CO)O[C@H]1n1cc(C)c(=O)[nH]c1=O | > 1000 | 120 | > 1000 | > 1000 | > 1000 | –
22 | CCCCCCCCCC(=O)N[C@H]1[C@H](O)[C@@H](CO)O[C@H]1n1cc(C)c(=O)[nH]c1=O | > 500 | 480 | > 500 | > 500 | – | –
23 | COCC(=O)O[C@H]1[C@H](O)[C@@H](CO)O[C@H]1n1cc(/C=C/Br)c(=O)[nH]c1=O | 84 | – | 215 | – | – | –
24 | CCCCCCCCO[C@H]1[C@H](O)[C@@H](CO)O[C@H]1n1cc(C)c(=O)n(CCCCCCCC)c1=O | > 1000 | > 1000 | > 1000 | > 1000 | – | –
25 | NCCCCCC(=O)O[C@H]1[C@H](O)[C@@H](CO)O[C@H]1n1cc(/C=C/Br)c(=O)[nH]c1=O | 322 | > 500 | > 500 | 94 | > 500 | –
26 | CCCCC(=O)O[C@H]1[C@H](O)[C@@H](CO)O[C@H]1n1cc(C)c(=O)[nH]c1=O | > 1000 | – | – | – | – | –
27 | CCCCC(=O)O[C@H]1[C@H](O)[C@@H](CO)O[C@H]1n1cnc2c(=O)[nH]c(N)nc21 | > 500 | > 500 | > 500 | > 500 | > 500 | –
